This is an account of results in ChEMBL document CHEMBL4411293, “Development of alkyl glycerone phosphate synthase inhibitors: Structure-activity relationship and effects on ether lipids and epithelial-mesenchymal transition in cancer cells” (Eur J Med Chem, 2019).

Structures are written as SMILES. Calls of active or inactive are those of the source. The rule behind the calls is not given here.

One may read the ΔTm as the shift of the melting midpoint relative to a reference.

Series [1] concerns the target Alkyldihydroxyacetonephosphate synthase, peroxisomal (Homo sapiens) (UniProt O00116). Put plainly: Binding affinity to AGPS (unknown origin) assessed as change in melting temperature at 180 uM by ThermoFAD assay. In outline: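 ThermoFAD: 5 µM Cavia porcellus AGPS with 180 µM compound in 50 mM HEPES pH 7.5, 50 mM NaCl, 5% glycerol; heated 25–70 °C, FAD fluorescence read every 0.2 °C (excitation 485 nm) to give unfolding temperature shift; triplicate, SD within ±0.5 °C.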

Series [2] is described as follows: Antimigratory activity in human 231MFP cells at 500 uM after 8 hrs by transwell assay relative to control. The class given is functional.
The subject of series [3] is PC-3. The series is described as follows: Modulation of epithelial-mesenchymal transition in human PC3 cells assessed as upregulation of E-cadherin mRNA expression at 50 to 100 uM after 24 hrs by qRT-PCR analysis. The class given is functional, cell-based. Summed up:
(§1)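 PC-3 and MDA-MB-231 cells in DMEM/10% FBS treated 24 h at 50 and 100 µM, DMSO vehicle as control; E-cadherin, Snail and MMP2 transcripts quantified by RT-PCR; mean of at least four independent experiments.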
(In general: Quantitative PCR measures a nucleic acid by following its amplification.)

Series [4] can be described thus: Reduction in cell migration rate in human 231MFP cells. The class given is functional. More on the design: scale not given: the % may be the effect or the level left.
For series [5], the system named is MDA-MB-231. Put plainly: Modulation of epithelial-mesenchymal transition in human MDA-MB-231 cells assessed as down regulation of snail mRNA expression at 50 to 100 uM after 24 hrs by qRT-PCR analysis. Format: functional, cell-based. In outline:
as §1

For series [6], the system named is PC-3. The series is described as follows: Modulation of epithelial-mesenchymal transition in human PC3 cells assessed as down regulation of MMP2 mRNA expression at 50 to 100 uM after 24 hrs by qRT-PCR analysis. Format: functional, cell-based. Summed up: as §1
The test system of series [7] is MDA-MB-231. Put plainly: Modulation of epithelial-mesenchymal transition in human MDA-MB-231 cells assessed as down regulation of MMP2 mRNA expression at 50 to 100 uM after 24 hrs by qRT-PCR analysis. The class given is functional, cell-based. Summed up:
as §1

In series [8] the test system is PC-3. Put plainly: Modulation of epithelial-mesenchymal transition in human PC3 cells assessed as down regulation of snail mRNA expression at 50 to 100 uM after 24 hrs by qRT-PCR analysis. Format: functional, cell-based. In outline: as §1
A short description of series [9]: Reduction in cell survival in human 231MFP cells. Format: functional.
Series [10] concerns MDA-MB-231. The series is described as follows: Modulation of epithelial-mesenchymal transition in human MDA-MB-231 cells assessed as upregulation of E-cadherin mRNA expression at 50 to 100 uM after 24 hrs by qRT-PCR analysis. The class given is functional, cell-based. In outline: as §1
Series [11] in a line: Cytotoxicity against human 231MFP cells assessed as cell survival at 500 uM after 48 hrs by MTS assay relative to control. Format: cell-based. The conditions noted are these: read-out: Activity. Summed up: (§2)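 231MFP cells preincubated with compound (500 µM) or DMSO, then seeded into serum-free survival assay; survival read after 24 and 48 h relative to matched DMSO controls.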

The nature of series [12]: Cytotoxicity against human MeT-5A cells at 250 uM after 24 hrs by MTS assay. Format: cell-based. In outline: (§3)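 Cells seeded at 20x10^3 per well; compound added 24 h later at 50, 100 or 250 µM; after further 24 h MTS reagent added and absorbance read at 490 nm; PC-3 and MDA-MB-231 in DMEM, MeT5A in M199, each with 10% FBS, 37 °C, 5% CO2; three independent experiments, 8 measurements total, mean ± SEM.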

Series [13] in a line: Cytotoxicity against human MeT-5A cells at 100 uM after 24 hrs by MTS assay. The class given is cell-based. Summed up:
as §3
A general note: Tetrazolium assays rely on reduction of a dye to a coloured formazan, in cell work by metabolically active cells.

The nature of series [14]: Down regulation of phospholipids in human 231MFP cells at 500 uM after 24 hrs by LC-MS/MS analysis relative to control. Format: functional. In outline: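 231MFP cells kept serum-free 24 h, then treated 24 h at 500 µM versus DMSO; lipids extracted in chloroform/methanol/PBS (2:1:1) with C12:0 dodecylglycerol and pentadecanoic acid internal standards; reverse-phase C5 LC, ESI triple-quadrupole MS/MS with SRM quantitation; mean ± SD.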

Series [15] in a line: Cytotoxicity against human 231MFP cells assessed as cell survival at 500 uM after 24 hrs by MTS assay relative to control. Format: cell-based. Particulars: read-out: Activity. In outline: as §2
Series [16] in a line: Antimigratory activity in human 231MFP cells at 500 uM after 6 hrs by transwell assay relative to control. Format: functional. In outline:
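Transwell chambers coated with collagen; 231MFP cells preincubated with compound or DMSO vehicle before seeding into serum-free migration assay; migration rate read after 6 h versus vehicle control; mean ± SD, n = 3–4 per group.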

For series [17], the target named is Alkyldihydroxyacetonephosphate synthase, peroxisomal (Homo sapiens) (UniProt O00116). Put plainly: Inhibition of AGPS (unknown origin) using palmitoyl-DHAP as substrate in presence of [1-14C]hexadecanol by radioactivity based enzymatic assay.
Alkyldihydroxyacetonephosphate synthase, peroxisomal (Homo sapiens), sequence (O00116 whole entry): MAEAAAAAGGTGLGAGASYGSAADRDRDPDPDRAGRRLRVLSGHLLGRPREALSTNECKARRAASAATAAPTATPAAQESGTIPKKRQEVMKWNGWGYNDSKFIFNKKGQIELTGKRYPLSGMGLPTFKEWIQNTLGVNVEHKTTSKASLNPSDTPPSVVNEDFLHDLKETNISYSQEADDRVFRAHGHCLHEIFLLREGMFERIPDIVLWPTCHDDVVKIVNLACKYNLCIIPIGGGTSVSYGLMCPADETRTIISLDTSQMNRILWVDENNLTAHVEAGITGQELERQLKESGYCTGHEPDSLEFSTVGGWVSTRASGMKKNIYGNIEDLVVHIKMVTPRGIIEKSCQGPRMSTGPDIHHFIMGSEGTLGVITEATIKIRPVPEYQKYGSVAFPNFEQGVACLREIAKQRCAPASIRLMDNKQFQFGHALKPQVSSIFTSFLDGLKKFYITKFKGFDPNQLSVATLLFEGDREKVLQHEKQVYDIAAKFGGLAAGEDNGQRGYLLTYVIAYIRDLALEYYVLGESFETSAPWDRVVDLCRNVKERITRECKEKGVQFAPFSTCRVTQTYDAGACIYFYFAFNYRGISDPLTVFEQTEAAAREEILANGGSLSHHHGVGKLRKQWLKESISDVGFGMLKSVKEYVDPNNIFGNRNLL
Series [18] deals with MDA-MB-231. The series is described as follows: Modulation of epithelial-mesenchymal transition in human MDA-MB-231 cells transfected with AGPS-siRNA assessed as down regulation of snail mRNA expression at 100 uM after 24 hrs by qRT-PCR analysis. The class given is functional, cell-based. In outline: (§4)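 MDA-MB-231 cells transfected with AGPS siRNAs (100 pmol total, RNAiMAX) or scramble; 24 h later given compound at 100 µM final or DMSO without detaching, harvested 24 h after that; AGPS, E-cadherin, Snail and MMP2 transcripts by RT-PCR; mean of five independent experiments.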

Series [19] concerns MDA-MB-231. Put plainly: Antiproliferative activity against human MDA-MB-231 cells at 100 uM after 24 hrs by MTS assay. The class given is functional, cell-based. Summed up:
as §3

Series [20] relates to MDA-MB-231. The series is described as follows: Antiproliferative activity against human MDA-MB-231 cells at 250 uM after 24 hrs by MTS assay. The class given is functional, cell-based. In outline:
as §3

For series [21], the system named is PC-3. The series is described as follows: Antiproliferative activity against human PC3 cells at 250 uM after 24 hrs by MTS assay. Format: functional, cell-based. In outline: as §3
The test system of series [22] is MDA-MB-231. Put plainly: Modulation of epithelial-mesenchymal transition in human MDA-MB-231 cells transfected with AGPS-siRNA assessed as down regulation of MMP2 mRNA expression at 100 uM after 24 hrs by qRT-PCR analysis. The class given is functional, cell-based. In outline: as §4
The subject of series [23] is MDA-MB-231. The series is described as follows: Modulation of epithelial-mesenchymal transition in human MDA-MB-231 cells transfected with AGPS-siRNA assessed as upregulation of E-cadherin mRNA expression at 100 uM after 24 hrs by qRT-PCR analysis. The class given is functional, cell-based. Summed up:
as §4

The subject of series [24] is PC-3. Put plainly: Antiproliferative activity against human PC3 cells at 100 uM after 24 hrs by MTS assay. The class given is functional, cell-based. In outline:
as §3

Consider `CC(CC(=O)Nc1ccc2[nH]c(=O)[nH]c2c1)c1c(F)cccc1F` (stereo unspecified), for which, in [1], the thermal shift (ΔTm) came out at 0 °C.
With `CC(CC(=O)NCc1ccc2[nH]c(=O)[nH]c2c1)c1ccc(F)cc1F` (stereo unspecified), the thermal shift (ΔTm) in [1] is 3.5 °C.
As for `O=C(CCc1ccccc1F)NCc1ccc2[nH]c(=O)[nH]c2c1`, the ΔTm in [1] was 0 °C.
`CC(CC(=O)NCc1ccc2[nH]c(=O)[nH]c2c1)c1ccccc1F` (stereo unspecified): the results for the Activity in [2], in series [4] and in series [9] were 48%, 48% and 50%, respectively. For the same molecule, the outcome in the series on PC-3 [3], in the series on MDA-MB-231 [5], in the series on PC-3 [6], in the series on MDA-MB-231 [7], in the series with PC-3 [8] and with MDA-MB-231 [10] was Active. Besides, in series [1], the thermal shift (ΔTm) amounted to 3.5 °C.
On to `O=C(/C=C/c1ccccc1F)NCc1ccc2[nH]c(=O)[nH]c2c1`, for which the thermal shift (ΔTm) in series [1] was 0 °C.
For `CC(CC(=O)NCc1ccc2[nH]c(=O)[nH]c2c1)c1cccc(F)c1` (stereo unspecified), the ΔTm in [1] was 3 °C.
Take `C[C@H](CC(=O)NCc1ccc2[nH]c(=O)[nH]c2c1)c1c(F)cccc1F`: in series [1], the ΔTm was 3 °C.
For `CC(CC(=O)NCc1ccc2[nH]c(=O)[nH]c2c1)c1ccccc1` (stereo unspecified), the thermal shift (ΔTm) in [1] came out at 1.5 °C.
On to `CC(CC(=O)NCc1ccc2[nH]c(=O)[nH]c2c1)c1ccccc1Br` (stereo unspecified), for which the shift in melting temperature (ΔTm) in series [1] is 3.5 °C.
Still for that read-out and setting: the result for `CC(CC(=O)NCc1ccc2ncc(=O)[nH]c2c1)c1c(F)cccc1F` (stereo unspecified) reads 0 °C.
As to `CC(CC(=O)NCc1ccc2[nH]c(=O)[nH]c2c1)c1c(F)cccc1F` (stereo in doubt; 2i) [listing 1 of 2 here], in [11], the viability at 48 h, 500 µM came out at 57%. Moreover, the Activity result in [12] is “Non-Toxic”; in series [13], “Non-Toxic”; in series [14], 50 - 70%; in series [16], 78%. Besides, in series [15], the viability at 24 h, 500 µM is 44%.
As to `CC(CC(=O)NCc1ccc2[nH]c(=O)[nH]c2c1)c1ccc(F)cc1` (stereo unspecified), the thermal shift (ΔTm) in series [1] came to 4 °C.
Still for that read-out and setting: next, `CC(CC(=O)NCc1ccc2[nH]c(=O)[nH]c2c1)c1c(F)cccc1F` (single isomer, unassigned; (+)): 6 °C; `C/C(=C\C(=O)NCc1ccc2[nH]c(=O)[nH]c2c1)c1ccccc1F`: 0 °C.
In the case of `CC(C(=O)NCc1ccc2[nH]c(=O)[nH]c2c1)c1c(F)cccc1F` (stereo unspecified), the shift in melting temperature (ΔTm) in series [1] is 1 °C. In addition, in [17], the inhibition result is “inactive”.
On to `COc1ccccc1C(C)CC(=O)NCc1ccc2[nH]c(=O)[nH]c2c1` (stereo unspecified), for which the thermal shift (ΔTm) in [1] amounted to 0 °C.
For the molecule `Cc1ccccc1C(C)CC(=O)NCc1ccc2[nH]c(=O)[nH]c2c1` (stereo unspecified), the shift in melting temperature (ΔTm) in [1] turned out to be 3 °C.
`CC(CC(=O)NCc1ccc2[nH]c(=O)[nH]c2c1)c1ccccc1Cl` (stereo unspecified): in [1], the thermal shift (ΔTm) was found to be 3.5 °C.
Consider `CC(Cc1ccccc1F)C(=O)NCc1ccc2[nH]c(=O)[nH]c2c1` (stereo unspecified), for which the ΔTm in series [1] turned out to be 3 °C.
`C/C(=C\c1ccccc1F)C(=O)NCc1ccc2[nH]c(=O)[nH]c2c1`: in series [1], the thermal shift (ΔTm) worked out at 2 °C.
Same read-out and setting: the result for `CCC(CC(=O)NCc1ccc2[nH]c(=O)[nH]c2c1)c1ccccc1F` (stereo unspecified) reads 1 °C.
As to `O=C(CC(c1ccccc1)c1ccccc1F)NCc1ccc2[nH]c(=O)[nH]c2c1` (stereo unspecified), the ΔTm in [1] stood at 0 °C. For the same molecule, the inhibition entry in [17] was “inactive”.
For the molecule `CC(CC(=O)NCc1ccc2[nH]cnc2c1)c1c(F)cccc1F` (stereo unspecified), the outcome with PC-3 [3], in the series with MDA-MB-231 [5], with PC-3 [6], in the series on MDA-MB-231 [7], with PC-3 [8] and in the series on MDA-MB-231 [10] was inactive. For the same molecule, in [1], the thermal shift (ΔTm) came to 0 °C. Further, the inhibition entry in series [17] is “inactive”.
Consider `CC(CC(=O)NCc1ccc2[nH]c(=O)[nH]c2c1)c1c(F)cccc1F` (stereo in doubt; 2i) [listing 2 of 2 here], for which the outcome with PC-3 [3], in the series with MDA-MB-231 [18], in the series on MDA-MB-231 [5], in the series with PC-3 [6], in the series with MDA-MB-231 [20] and with MDA-MB-231 [7] was Active. Besides, the outcome with PC-3 [8], with PC-3 [21], with MDA-MB-231 [10], in the series with MDA-MB-231 [22] and in the series on MDA-MB-231 [23] was Active. Further, the ΔTm in series [1] worked out at 5 °C. Besides, the inhibition entry in [17] is “Active”. Also, the result in the series on MDA-MB-231 [19] and with PC-3 [24] was inactive.
